The source of these data is ChEMBL document CHEMBL1149269, “Novel 2-(substituted phenyl)benzimidazole derivatives with potent activity against IgE, cytokines, and CD23 for the treatment of allergy and asthma” (J Med Chem, 2004).

Data set [1] concerns Mus musculus. Nature of the data set: Oral bioavailability in mouse at 40 mg/kg, po relative to AVP-13358. It counts as ADME, organism-based. To be noted: in vivo.
Data set [2] in a line: Ex vivo inhibition of IgE production in spleen cells from antigen sensitized BALB/c mouse. It counts as functional, cell-based. The method in brief:
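BALB/c mice immunized with DNP-KLH plus alum; spleens taken 2 weeks later and cultured with antigen, with or without drug. Antigen-specific IgE in supernatants quantified by ELISA against a standard curve of DNP-specific mouse monoclonal antibody.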

In the next data set the test system is B-cell. Nature of the data set: Inhibition of IgE production in B lymphocytes from BALB/c mouse. The format is functional, cell-based. A digest of the protocol: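 B cells isolated from spleens of naive BALB/c mice, cultured 5 days with IL-4 (10 ng/mL) and anti-mouse CD40 antibody (100 ng/mL), with or without drug. IgE in supernatants quantified by ELISA against a standard curve of DNP-specific mouse monoclonal antibody.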

Data set [3] has as its system Mus musculus. Nature of the data set: Protection against allergic response in ovalbumin sensitized BALB/c mouse assessed as inhibition of airway hyper-responsiveness at 5 mg/kg, po twice daily. It counts as functional, organism-based. Further details: dose 5 mg/kg. A digest of the protocol: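 Female BALB/c mice sensitized i.p. with 10 µg OVA in 4 mg alum. At 2 weeks, OVA aerosol (2% in PBS) 20 min on 2 consecutive days with oral dosing twice daily for 3 days. 2 weeks later, OVA aerosol on 4 consecutive days with the same dosing. PBS-nebulized controls. Airway response to rising methacholine measured by whole-body plethysmography 1 day later.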

Data set [4] relates to T-cell. Nature of the data set: Inhibition of IL4 production in conA and anti-CD3 antibody sensitized BALB/c mouse spleen T lymphocytes. The format is functional, tissue-based.
Data set [5] deals with T-cell. Nature of the data set: Inhibition of IL5 production in conA and anti-CD3 antibody sensitized BALB/c mouse spleen T lymphocytes. It counts as functional, tissue-based.
Data set [6] concerns T-cell. Nature of the data set: Inhibition of IL13 production in conA and anti-CD3 antibody sensitized BALB/c mouse spleen T lymphocytes. It counts as functional, tissue-based.
Data set [7] relates to T-cell. Nature of the data set: Inhibition of IFN-gamma production in conA and anti-CD3 antibody sensitized BALB/c mouse spleen T lymphocytes. The format is functional, tissue-based.
A short description of data set [8]: Suppression of CD23 expression in IL4 and anti-CD40 antibody sensitized mouse splenocytes. To be noted: Splenocyte.
The nature of data set [9]: Suppression of IL4 receptor alpha expression in IL4 and anti-CD40 antibody sensitized mouse splenocytes. To be noted: Splenocyte.
Data set [10] is described as follows: Suppression of CD23 expression in IL4 and anti-CD40 antibody sensitized CD14-positive human peripheral blood lymphocytes. The conditions noted are these: Lymphocyte.

Active and inactive are the calls of the source. The calls are words filed in the database; no cut-off is given here.

With `O=C(Nc1ccccn1)c1ccc2[nH]c(-c3ccc(NC(=O)C45C[C@@H]6C[C@H](C4)[C@H](O)[C@@H](C6)C5)cc3)nc2c1`, the “Relative Bioavailability” value with Mus musculus [1] is given as less than 0.1. Also, the IC50 (in general, the concentration needed to halve the response being measured) in data set [2] was found to be 1 nM; with B-cell it was 15 nM.
Take `CC(=O)OC12CC3CC(C1)CC(C(=O)Nc1ccc(-c4nc5cc(C(=O)Nc6ccccn6)ccc5[nH]4)cc1)(C3)C2`: in the data set with Mus musculus [1], the “Relative Bioavailability” value worked out at 0.35. In addition, the IC50 worked out at 1 nM in [2] and 5 nM in the data set on B-cell.
The matching figures for `O=C(Nc1ccccn1)c1ccc2[nH]c(-c3ccc(NC(=O)C45CC6CC(C4)C(=O)C(C6)C5)cc3)nc2c1`: 0.5, 10 nM and 40 nM.
As for `O=C(Nc1ccccn1)c1ccc2[nH]c(-c3ccc(NC(=O)C45CC6CC(CC(C6)C4)C5)cc3)nc2c1`, the result with Mus musculus [3] and in the data set with T-cell [7] was Active. In addition, the IC50 with T-cell [4] was found to be 30 nM; with T-cell [5], 30 nM; in [2] it was 3 nM; in the data set with B-cell, 8 nM; in the data set on T-cell [6], 30 nM; in [8] it was 40 nM. Moreover, the IC50 was 100 nM in data set [9] and 20 nM in [10].
On to `O=C(Nc1ccc(-c2nc3cc(C(=O)NC45CC6CC(CC(C6)C4)C5)ccc3[nH]2)cc1)c1ccc(Cl)c(Cl)c1`, for which the “Relative Bioavailability” value in the data set on Mus musculus [1] is less than 0.1. For the same molecule, the IC50 in data set [2] is 0.4 nM; in the data set on B-cell, 2 nM.
The corresponding values for `O=C(NC12CC3CC(CC(C3)C1)C2)c1ccc2[nH]c(-c3ccc(NC(=O)C45CC6CC(CC(C6)C4)C5)cc3)nc2c1` are less than 0.1, 1 nM and 2 nM.
The matching figures for `O=C(NC1CCCCC1)c1ccc2[nH]c(-c3ccc(NC(=O)C45CC6CC(CC(C6)C4)C5)cc3)nc2c1`: less than 0.1, 2 nM and 7 nM.
As to `CC(=O)Nc1ccc(-c2nc3cc(C(=O)NC45CC6CC(CC(C6)C4)C5)ccc3[nH]2)cc1`, the “Relative Bioavailability” value in the data set with Mus musculus [1] is on record as less than 0.1. Further, the IC50 in data set [2] stood at 25 nM; with B-cell, 90 nM.
The matching figures for `O=C(Nc1ccccn1)c1ccc2[nH]c(-c3ccc(NC(=O)C45C[C@@H]6C[C@H](C4)[C@@H](O)[C@@H](C6)C5)cc3)nc2c1`: less than 0.1, 1 nM and 8 nM.
